The RNAGym collection of RNA variant scans (doi:10.1126/science.aae0568)
Fewer inactive variants are shown than the library holds.

B1: tRNA (parent)
chain: GUUCCGUUGGCGUAAUGGUAACGCGUCUCCCUCCUAAGGAGAAGACUGCGGGUUCGAGUCCCGUACGGAACG

Variants of: B1
Assay: yeast fitness relative to wild type (ratio to wild type); higher = fitter; tRNA-Arg(CCU), competitive growth, 37 C, YPD
Outline: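 Gene amplicons from the start population and from each of six end populations were read by 100-nucleotide paired-end sequencing. Those end populations came from pooled Saccharomyces cerevisiae strains carrying tRNA-Arg(CCU) gene variants at the native locus, competed in YPD at 37°C for 24 hours. Fitness relative to wild type was worked out from changes in genotype frequencies. Genotypes needed ≥ 100 starting reads, and estimates < 0.5 were set to 0.5.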

Row | Variant | yeast fitness
1 | C11U A15C A65C A70U | ≤ 0.5
2 | C11U A15C C27A G39C A65C | 0.531
3 | C11U A15C C27A G39C G48A | 0.546
4 | C11U A15C C27A G68A | ≤ 0.5
5 | C11U A15C C27G A70G | ≤ 0.5
6 | C11U A15C C29U A37G | 0.535
7 | C11U A15C C29U A37G A69U | ≤ 0.5
8 | C11U A15C C29U A37G G63A | ≤ 0.5
9 | C11U A15C G44A A65U | ≤ 0.5
10 | C11U A15C G44C C46A | ≤ 0.5
11 | C11U A15G | 1.01
12 | C11U A15G A21G C34U G44A C61A A70C | ≤ 0.5
13 | C11U A15G A36U A43U C46G C62A | 0.635
14 | C11U A15G A45G | 0.599
15 | C11U A15G A65G | 0.766
16 | C11U A15G A69U | 0.765
17 | C11U A15G C27G C46U | 0.548
18 | C11U A15G C27G C60U C62G C66G | ≤ 0.5
19 | C11U A15G C29G G48A C62U C66U | 0.535
20 | C11U A15G C46A | 0.915
21 | C11U A15G C46A A57G | 0.629
22 | C11U A15G C46A C62G G68A | ≤ 0.5
23 | C11U A15G G18A C31A A36G C61G | 0.513
24 | C11U A15G G23A C60A C61U G63C C66U | ≤ 0.5

Row | Variant | yeast fitness
25 | C11U A15G G48C | 0.511
26 | C11U A15G G58C | 0.725
27 | C11U A15G U26G C33A C55G | ≤ 0.5
28 | C11U A15G U26G U28C C33A C55G | ≤ 0.5
29 | C11U A15G U32A | ≤ 0.5
30 | C11U A15U A57G A69C | ≤ 0.5
31 | C11U A15U A65U | ≤ 0.5
32 | C11U A15U C27U C60G | 0.563
33 | C11U A15U C60U G67C | ≤ 0.5
34 | C11U A15U G41A | ≤ 0.5
35 | C11U A15U U35G G44C A69G | 0.774
36 | C11U A20C | 0.777
37 | C11U A20C A69C | 0.627
38 | C11U A20C C29G G56C G58A | 0.693
39 | C11U A20G | 0.957
40 | C11U A20G A37G U54A U59G | ≤ 0.5
41 | C11U A20G C24G | 0.506
42 | C11U A20G C24G G63C | ≤ 0.5
43 | C11U A20G C34G A40C G51C | ≤ 0.5
44 | C11U A20G U47G G58A | ≤ 0.5
45 | C11U A20U A65C | ≤ 0.5
46 | C11U A20U C22A | ≤ 0.5
47 | C11U A20U C22A U53G | ≤ 0.5
48 | C11U A20U C24U C29A A70G | ≤ 0.5

Row | Variant | yeast fitness
49 | C11U A20U C24U C29A C49U A70G | ≤ 0.5
50 | C11U A20U C24U C29A U32C A70G | ≤ 0.5
51 | C11U A20U C24U C33G U47A C49U | 0.557
52 | C11U A20U C24U G38A C49A A70U | ≤ 0.5
53 | C11U A20U C29G U47G G63A A70U | ≤ 0.5
54 | C11U A20U C30A G38A G51A U54A | ≤ 0.5
55 | C11U A20U C60U | ≤ 0.5
56 | C11U A20U G38A G51A U54A | 0.527
57 | C11U A20U G39A | ≤ 0.5
58 | C11U A20U G39A A65C | 0.533
59 | C11U A20U G39A G41C C46A G68A | ≤ 0.5
60 | C11U A20U G39C U54G | ≤ 0.5
61 | C11U A20U G44A C46A G52A C66U | ≤ 0.5
62 | C11U A21C | 0.714
63 | C11U A21C A36C A70U | ≤ 0.5
64 | C11U A21C A37U A42G A69C A70G | ≤ 0.5
65 | C11U A21C A42C G44A U54A C62U | ≤ 0.5
66 | C11U A21C A42G A69C | ≤ 0.5
67 | C11U A21C A42G A69C A70G | 0.563
68 | C11U A21C A42G C61U | ≤ 0.5
69 | C11U A21C A70G | ≤ 0.5
70 | C11U A21C C22A C66A | ≤ 0.5
71 | C11U A21C C22G | 0.657
72 | C11U A21C C27G G39C | 0.544

Row | Variant | yeast fitness
73 | C11U A21C C27G G39C C66U | ≤ 0.5
74 | C11U A21C C27G G44A A65U | ≤ 0.5
75 | C11U A21C C27U A42G A69C A70G | ≤ 0.5
76 | C11U A21C G67A | 0.597
77 | C11U A21C U35A A42U C46G | ≤ 0.5
78 | C11U A21G A43C | 0.649
79 | C11U A21G C24A | 0.529
80 | C11U A21G C24A G52A | ≤ 0.5
81 | C11U A21G C24A G52A C60A A69G | 0.523
82 | C11U A21G C29U C55G | ≤ 0.5
83 | C11U A21G C55U | 0.593
84 | C11U A21U A42G C60A | ≤ 0.5
85 | C11U A21U A45U | 1.15
86 | C11U A21U A69G | 0.712
87 | C11U A21U C22U | 0.673
88 | C11U A21U C30G A42G | 0.755
89 | C11U A21U C34G G56A | ≤ 0.5
90 | C11U A21U C46A | 0.685
91 | C11U A21U C61A A70U | ≤ 0.5
92 | C11U A21U C66U | 0.816
93 | C11U A21U G41A A57C | ≤ 0.5
94 | C11U A21U G41A C61A | ≤ 0.5
95 | C11U A21U G50C U64C | 0.597
96 | C11U A21U U35A A36U | ≤ 0.5

Row | Variant | yeast fitness
97 | C11U A21U U54A A70G | ≤ 0.5
98 | C11U A36C A65C C66U | 0.558
99 | C11U A36C C61U | ≤ 0.5
100 | C11U A36C U64A A70C | ≤ 0.5
101 | C11U A36G | 0.822
102 | C11U A36G A43C | 0.546
103 | C11U A36G A45C | 0.807
104 | C11U A36G C60G A70C | ≤ 0.5
105 | C11U A36G G41A C49U G63A | ≤ 0.5
106 | C11U A36G U53C | 0.538
107 | C11U A36U A37C A42U G63C | ≤ 0.5
108 | C11U A36U G48C | 0.632
109 | C11U A36U G48C U54C | ≤ 0.5
110 | C11U A37C | 0.724
111 | C11U A37C A45C | 0.576
112 | C11U A37C C49U | ≤ 0.5
113 | C11U A37C U47C | 0.706
114 | C11U A37C U47C G68C | ≤ 0.5
115 | C11U A37G C49U A69C | ≤ 0.5
116 | C11U A37G G52C A70U | ≤ 0.5
117 | C11U A37G U54A U59G | ≤ 0.5
118 | C11U A37U | 0.808
119 | C11U A37U C49G | ≤ 0.5
120 | C11U A37U C60U | 0.539

Row | Variant | yeast fitness
121 | C11U A40C | 0.755
122 | C11U A40C A43U U53A | ≤ 0.5
123 | C11U A40G A43C G56A | 0.578
124 | C11U A40G A65C | 0.594
125 | C11U A40G C46A | 0.792
126 | C11U A40G G67C A69U | 0.574
127 | C11U A40U | 0.787
128 | C11U A40U A69C | 0.646
129 | C11U A40U C46U C60G | 0.589
130 | C11U A40U C46U G63C | ≤ 0.5
131 | C11U A40U C55U G68A | ≤ 0.5
132 | C11U A40U C66G | ≤ 0.5
133 | C11U A40U G50C G58C U59A | 0.564
134 | C11U A42C A65G | 0.658
135 | C11U A42C G48A | 0.566
136 | C11U A42C U47C | 0.764
137 | C11U A42G C46G G56C A65C | ≤ 0.5
138 | C11U A42G C49A A57C | 0.51
139 | C11U A42G C60G | ≤ 0.5
140 | C11U A42G G48A | 0.678
141 | C11U A42G U59C C61U | ≤ 0.5
142 | C11U A42U A43G C61A | ≤ 0.5
143 | C11U A42U C60A A65U | 0.553
144 | C11U A42U C66A | 0.51

Row | Variant | yeast fitness
145 | C11U A42U G67C | 0.536
146 | C11U A43C C62U | 0.692
147 | C11U A43C G44A | 0.741
148 | C11U A43C G48C U64C | ≤ 0.5
149 | C11U A43C G56A | 0.692
150 | C11U A43G | 0.945
151 | C11U A43G A57C | ≤ 0.5
152 | C11U A43U A45C G67C | ≤ 0.5
153 | C11U A43U A70G | 0.738
154 | C11U A43U C46G | 0.723
155 | C11U A43U C62A | 0.605
156 | C11U A43U G63C | 0.558
157 | C11U A45C A70U | 0.582
158 | C11U A45C C62G A65C | ≤ 0.5
159 | C11U A45C G51A | 0.611
160 | C11U A45G | 0.96
161 | C11U A45G C46G U47A C62G A65C | 0.533
162 | C11U A45G G58A A65G | 1.11
163 | C11U A45G U59A | 0.526
164 | C11U A45U A57C G58A | 0.61
165 | C11U A45U A65C | 0.733
166 | C11U A45U A69C | 0.874
167 | C11U A45U A69U | 0.915
